Experimental data: the array DNA melting data of Ke et al. (doi:10.1101/2024.01.08.574731)

What was measured:
[1] = melting temperature; fluorescence melt of hairpins on a sequencing array, two-state fit, raised by 9.35 °C to match UV melts; conditions: sodium 0.088 M
Summary of the method: (§1)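 On a sequenced MiSeq flow cell, library hairpins with annealed Cy3 and quencher oligos were imaged for Cy3 fluorescence in 2.5 °C steps up to 60 °C, in 50 mM Na-HEPES pH 8.0, 25 mM NaCl. Normalisation used pre-quench Cy3 and control constructs. Bootstrapped two-state fits gave melting temperature and folding enthalpy, combined by inverse variance across four replicates and with fitted temperatures raised by 9.35 °C to match UV melts.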

[2] = folding enthalpy; higher = less favourable; fluorescence melt of hairpins on a sequencing array, two-state fit; conditions: sodium 0.088 M
Summary of the method: as §1

GCGGTCAACCGC ((((....))))
Tm [1]: 56 °C | folding enthalpy [2]: -28.6 kcal/mol

GAGGGGACGAAAGTCCTC (((..(((....))))))
Tm [1]: 41.2 °C | folding enthalpy [2]: -8.85 kcal/mol

GAAGATGAAAATCTTC ((((((....))))))
Tm [1]: 48.4 °C | folding enthalpy [2]: -28.1 kcal/mol

GATCTTCGCCAAGATC ((((((....))))))
Tm [1]: 42 °C | folding enthalpy [2]: -33.7 kcal/mol

GGGTACGAAAGTAGTCCC ((((((....)))..)))
Tm [1]: 36.4 °C | folding enthalpy [2]: -20.8 kcal/mol

GGGTAAGGAAACTTGCCC (((.(((....))).)))
Tm [1]: 50.5 °C | folding enthalpy [2]: -36.6 kcal/mol

GAGTTGGGAAACCGACTC ((((.((....)).))))
Tm [1]: 51.5 °C | folding enthalpy [2]: -40.2 kcal/mol

CTCGGGAAACCGAG (((((....)))))
Tm [1]: 56.1 °C | folding enthalpy [2]: -23.9 kcal/mol

GCCGGAGGAAACCCCGAC (.(((.(....).))).)
Tm [1]: 30.2 °C | folding enthalpy [2]: -6.74 kcal/mol

GATCACAGTTGTGATC ((((((....))))))
Tm [1]: 60.4 °C | folding enthalpy [2]: -35.7 kcal/mol

GATCGGGGAAACCCAATC (((.(((....))).)))
Tm [1]: 32.8 °C | folding enthalpy [2]: -20.8 kcal/mol

GATCCTAAGAGGATC ((((((...))))))
Tm [1]: 53.8 °C | folding enthalpy [2]: -29.6 kcal/mol

GCGCACGGAAACGTACGC (((.(((....))).)))
Tm [1]: 56 °C | folding enthalpy [2]: -44.3 kcal/mol

GGAAAACGAAAGTTTCC (((.(((....))))))
Tm [1]: 44.1 °C | folding enthalpy [2]: -21.7 kcal/mol

GGTGGGCGAAAGCCTACC (((.(((....))).)))
Tm [1]: 65.6 °C | folding enthalpy [2]: -22.3 kcal/mol

CGTGTCGGAAACGATACG (((.(((....))).)))
Tm [1]: 53.2 °C | folding enthalpy [2]: -39.1 kcal/mol

GTTGGCCCGAAAGGGAAC (((..(((....))))))
Tm [1]: 45.3 °C | folding enthalpy [2]: -18.8 kcal/mol

GATATGGGAAACCACATC (((.(((....))).)))
Tm [1]: 28.4 °C | folding enthalpy [2]: -15 kcal/mol

GATCCAATCTTGGATC ((((((....))))))
Tm [1]: 54.3 °C | folding enthalpy [2]: -33 kcal/mol

GATCCGCGCCCGGATC ((((((....))))))
Tm [1]: 56.5 °C | folding enthalpy [2]: -45.8 kcal/mol

GGATCCGAAAGGATTCC ((((((....))).)))
Tm [1]: 51.7 °C | folding enthalpy [2]: -30.2 kcal/mol

GTTAAGGCGAAAGCCAAC (((..(((....))))))
Tm [1]: 32.8 °C | folding enthalpy [2]: -11 kcal/mol

GCATAGCGAAAGCTCCGC ((..(((....)))..))
Tm [1]: 32.6 °C | folding enthalpy [2]: -8.77 kcal/mol

GTGGCCGAAAGGCGGCAC ((((((....)))..)))
Tm [1]: 46.7 °C | folding enthalpy [2]: -13.8 kcal/mol

CGGACCGGAAACGGCCCG (((.(((....))).)))
Tm [1]: 56.4 °C | folding enthalpy [2]: -39.9 kcal/mol

GGACACCCGAAAGGGTCC (((..(((....))))))
Tm [1]: 40.9 °C | folding enthalpy [2]: -11.5 kcal/mol

GTGGATGGAAACATCTGC (..((((....))))..)
Tm [1]: 37.6 °C | folding enthalpy [2]: -23 kcal/mol

GCTTGTGGAAACGTAAGC ((((..(....)..))))
Tm [1]: 36.6 °C | folding enthalpy [2]: -17.7 kcal/mol

GGAGTCCGAAAGGAATCC (((.(((....))).)))
Tm [1]: 56.4 °C | folding enthalpy [2]: -41.5 kcal/mol

CGTGCTCGGAAACGAACG (((..(((....))))))
Tm [1]: 21.2 °C | folding enthalpy [2]: -5.98 kcal/mol

GCTGAGCGAAAGCCTAGC (((..((....))..)))
Tm [1]: 48.4 °C | folding enthalpy [2]: -16.4 kcal/mol

GATCGTCAGAACGATC ((((((....))))))
Tm [1]: 55.1 °C | folding enthalpy [2]: -35.2 kcal/mol

GATCTCAGTGGAGATC ((((((....))))))
Tm [1]: 52.6 °C | folding enthalpy [2]: -40.9 kcal/mol

GTCCTTCGAAAGAAGAC (((.(((....))))))
Tm [1]: 36.7 °C | folding enthalpy [2]: -18.3 kcal/mol

GCGTTCACGAAAGTGCGC (((..(((....))))))
Tm [1]: 51.4 °C | folding enthalpy [2]: -19.2 kcal/mol

GTCAGGGAAACCTGAC ((((((....))))))
Tm [1]: 61.6 °C | folding enthalpy [2]: -32.5 kcal/mol

GATCGTATTAACGATC ((((((....))))))
Tm [1]: 55.9 °C | folding enthalpy [2]: -37.1 kcal/mol

GCGGACGGCCGC ((((....))))
Tm [1]: 59.4 °C | folding enthalpy [2]: -37.6 kcal/mol

GATCCACGATTGGATC ((((((....))))))
Tm [1]: 48 °C | folding enthalpy [2]: -37 kcal/mol

GTATCCACGAAAGTGTAC (((..(((....))))))
Tm [1]: 21.2 °C | folding enthalpy [2]: -10.6 kcal/mol

GGCTAAGAAATTAGCC ((((((....))))))
Tm [1]: 53.8 °C | folding enthalpy [2]: -27 kcal/mol

GCGACAATTCGC ((((....))))
Tm [1]: 44.8 °C | folding enthalpy [2]: -17.2 kcal/mol

GATCCAGACATGGATC ((((((....))))))
Tm [1]: 58 °C | folding enthalpy [2]: -39.9 kcal/mol

GATCGAGATTCGATC ((((((...))))))
Tm [1]: 50.4 °C | folding enthalpy [2]: -41.4 kcal/mol

GCGGAGCCGAAAGGCCGC (((..(((....))))))
Tm [1]: 61.1 °C | folding enthalpy [2]: -18.8 kcal/mol

GGAGATCGAAAGATTCC (((.(((....))))))
Tm [1]: 36 °C | folding enthalpy [2]: -18.9 kcal/mol
